# Screens as filed in PubChem.
# PP5 inh – PP5 (human) phosphatase inhibition; P53041; purified PP5c, OMFP substrate fluorescence; inhibition, % at 6.7 µM; 320,000 tested, 0.18% active; AID 1987;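 active means inhibition above the campaign's mean inhibition across all tested compounds plus 3 SD, cut at about 9.5% in these data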;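 further: 0% = DMSO only and 100% = 100 µM cantharidin control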
# CTSL1 counter – counter-screen for PFM18AAP inhibitors: inhibitors of F. hepatica cathepsin L1; inhibition, % at 5.96 µM; 300,000 tested, 0.49% active; recombinant F. hepatica cathepsin L1, Z-Leu-Arg-MCA fluorescence;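 active means inhibition above the mean of all tested compounds plus 3 SD, set per screening campaign, cut at about 17% in these data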;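 further: 0% = plate median of test compound wells and 100% = 1 µM Z-Phe-Ala-diazomethylketone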
# T cruzi inh – blocks replication of Trypanosoma cruzi; T. cruzi beta-gal in NIH3T3, luminescence, 90 h; inhibition, % (no concentration beside the values); 300,000 tested, 1.4% active;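 active means mean inhibition across valid replicates above about 55%, limit read from the data; inconclusive means mean below that limit but half or more replicates reach it; inactive means mean below it, under half of replicates reach it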;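 further: signal also drops with host cell toxicity which is not excluded here; 0% = plate median of DMSO wells and 100% = zero luminescence signal; higher percent means less beta-gal luminescence so fewer parasites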
#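 Test system: β-gal T. cruzi (Tulahuen C4) inside NIH/3T3 cells / Quantity: 5,000 cells/well / Measured by: luminescence from GalScreen with 0.05% NP40, read after 60 min / Medium: DMEM plus 2% FBS / Measure: parasite load inhibition, % / Reagent: Tulahuen C4 trypomastigotes, 5000/well / Schedule: co-culture of at least 90 h after 3 h attachment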
# JMJD2C inh – blocks human GASC-1 demethylase activity; GST-JMJD2C(1-420) H3K9me3 demethylation, DELFIA europium; inhibition, % at 2.35 µM; Q9H3R0; 330,000 tested, 0.069% active;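 active means more than half of a compound's replicate wells show inhibition beyond 50%, single wells judged on their own value; inconclusive means some, but no more than half, of replicates pass 50% inhibition; inactive means no replicate passes 50% inhibition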;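 further: signal counts dimethyl H3K9 product captured on neutravidin plate; 0% = median of DMSO wells and 100% = 0.3 times that DMSO median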
# p-CIP stab down – lowers stability of the mouse p/CIP coactivator protein; F442A p/CIP-EGFP cells, EGFP fluorescence, 16 h; decrease of EGFP signal, % at 10 µM; 290,000 tested, 0.01% active; AID 1984;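 active means EGFP signal decrease of at least 30% at 10 µM or well 3 SD below plate mean, unless failing retest; inactive means the rest, including hits failing retest or dose response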
# Cardio protect – modulators protecting cardiomyocytes from myocardial damage; H9c2 cardiomyocytes, H2O2 injury protection, ATPLite, 2 h; 360,000 tested, 0.63% active; protection from H2O2 cell death, % at 20 µM;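 active means compounds giving at least 50% protection of heart cells from peroxide-induced death in the single-dose screen, raw or plate-pattern-corrected value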;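 further: 0% = DMSO wells with peroxide and 100% = DMSO wells without peroxide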
# * marks the source's active call; other numbers are inactive results; ? = inconclusive; . = no result given; ! = not confirmed by another sample. Rows were chosen to be rich in hits. Some 2.4% of all compounds tested hit in one or more screens of this group.
SMILES,PP5 inh,CTSL1 counter,T cruzi inh,JMJD2C inh,p-CIP stab down,Cardio protect
CNC(=S)N1CCn2cccc2C1c1cccnc1 (stereo not given),3,-2,36,-3,8,1
CN(CC1COc2ccccc2O1)c1nc(-c2cccnc2)nc2ccccc12 (stereo not given),4,8,?,1,.,90*
Cc1cccc(N=Cc2c(O)n(-c3ccccc3C)c(=O)[nH]c2=O)c1,0,-2,-13,.,-6,7
CC(=O)O[C@@]12CO[C@@H]1C[C@@H](O)[C@@]1(C)C(=O)[C@H](O)C3=C(C)[C@@H](OC(=O)[C@H](O)[C@@H](NC(=O)c4ccccc4)c4ccccc4)C[C@@](O)([C@@H](OC(=O)c4ccccc4)C12)C3(C)C (stereo not given in full),2,-5,71*,48,-3,-2
C[n+]1c(-c2ccccc2)c2cc(N)ccc2c2ccc(N)cc21,2,31*,62*,8,-64,-22
Cc1ccccc1C(=O)N1CC1C (stereo not given),.,.,.,.,.,2
CC(=Nc1ccccc1N)c1c(O)n(C)c(=O)[nH]c1=O,3,-1,-3,-5,-4,-4
O=C(COc1ccccc1)N1CCN(C/C=C/c2ccccc2)CC1,-1,-3,-2,17,-2,0
CCc1ccc(CN2CCCC(C(=O)c3sccc3C)C2)o1 (stereo not given),2,1,55*,7,-26,5
CCCCNC(=S)N1CCn2cccc2C1c1cccnc1 (stereo not given),1,-6,65*,14,-1,-1
O=C(O)C1C2CCC(O2)C1C(=O)Nc1ccc(F)c(F)c1 (stereo not given),74*,0,-6,-1,-4,8
COP(=O)(/C=C(\Cl)c1ccccc1)/C=C(\Cl)c1ccccc1,0,-3,-6,-14,-8,-4
CC/C=C/CC(=O)N[C@@H](c1ccccc1)[C@@H](O)C(=O)O[C@H]1C[C@@]2(O)[C@@H](OC(=O)c3ccccc3)C3[C@](C)(C(=O)[C@H](OC(C)=O)C(=C1C)C2(C)C)[C@@H](O)C[C@H]1OC[C@@]31OC(C)=O (stereo not given in full),2,1,45,-5,8,1
CC(=O)c1ccccc1NC(=O)C1C2CCC(O2)C1C(=O)O (stereo not given),71*,3,-10,9,-3,.
COc1ccc2[nH]c(C)c(CCNCc3cc(OC)c(OC)c(OC)c3)c2c1,-1,-2,11,-11,4,-7
N#CC12CC(=O)N1Cc1cnnn1-c1ccccc12 (stereo not given),.,.,.,.,.,6
c1ccc2sc(C3CCNCC3)nc2c1,.,.,64*,5,-11,7
COC(=O)C1=C(c2ccc(F)cc2F)C[C@@H]2CC[C@H]1N2C(=O)N1CCC(O)(c2ccc(Cl)cc2)CC1,8,.,.,-6,.,2
CCC(C)C(=O)N[C@@H](c1ccccc1)[C@@H](O)C(=O)O[C@H]1C[C@@]2(O)[C@@H](OC(=O)c3ccccc3)C3[C@](C)(C(=O)[C@H](OC(C)=O)C(=C1C)C2(C)C)[C@@H](O)C[C@H]1OC[C@@]31OC(C)=O (stereo not given in full),2,-2,57*,-2,2,1
CC(C)Nc1ccc(Nc2ccccc2)cc1,2,-4,56*,6,.,-6
O=C(Cc1cccs1)N1Cc2ccccc2-n2nncc2C1,.,.,.,.,.,7
COc1cc(OC)c(C=O)c(OC(=O)N(C)C)c1,-1,28*,-8,-5,-17,10
CC12C=CC(=O)CC1CCC1C2CCC2(C)C(O)C(O)CC12 (stereo not given),.,.,.,.,.,118*
Cc1nn(C)c2c1C(c1ccc(Cl)cc1)SCC(=O)N2C (stereo not given),.,.,.,.,.,5
COC(=O)C1=C(c2ccc(OC)c(OC)c2)C[C@@H]2CC[C@H]1N2C(=O)N1CCCC1,1,.,.,-3,.,9
COc1ccc(OCC(=O)N2CCN(C/C=C/c3ccccc3)CC2)cc1,2,17*,7,-1,-2,-3
Cc1ccccc1-n1c(O)c(/C=N/c2nccs2)c(=O)[nH]c1=O,2,17*!,0,0,-2,-3
O=C1NC(=O)N(c2ccc(F)cc2)C(=O)/C1=C/c1ccsc1,-6,35*,3,8,-2,-13
COc1ccc(N2CCN(C(CNC(=O)Oc3ccccc3)c3cccnc3)CC2)cc1 (stereo not given),2,-2,62*,-1,-12,14
O=C(N/N=C/c1c(O)n(C2CCCCC2)c(=S)[nH]c1=O)c1ccccc1O,1,1,-20,13,-35,52*
